Test results from ChEMBL document CHEMBL3393016, “Development of novel Asf1-H3/H4 inhibitors” (Bioorg Med Chem Lett, 2015).
pIC50: −log10 of the molar value. The source made the active and inactive calls. The calls are words filed in the database; no cut-off is given here.

Molecular target: T1, Histone chaperone ASF1A (Homo sapiens, UniProt Q9Y294)
Experiment: Inhibition of globular core domain of Asf1 (unknown origin) binding with H3/H4 after 15 to 30 mins by ELISA assay
In short: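 Wells coated with H3/H4 dimer at 1 μg/mL in PBS-T at 4°C overnight, then blocked with 5% milk in PBS-T. Asf1 globular core at 5 μM preincubated with compound at 100 μM (or various concentrations) for 1 h at 4°C. Samples diluted in 10 mM Tris pH 7.9, 1 mM DTT and bound to plate 1 h at room temperature. Bound Asf1 detected with anti-Asf1 and HRP secondary antibodies, then TMB for 15–30 min; OD read at 450 nm.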

T1 sequence (Q9Y294 whole entry, the tested form may be a part): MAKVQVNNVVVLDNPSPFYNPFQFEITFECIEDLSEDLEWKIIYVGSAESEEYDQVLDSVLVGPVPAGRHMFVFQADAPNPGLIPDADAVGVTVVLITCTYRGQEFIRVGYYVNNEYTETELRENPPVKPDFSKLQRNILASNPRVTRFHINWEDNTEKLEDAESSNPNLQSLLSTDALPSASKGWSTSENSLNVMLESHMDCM

How did the inhibition turn out when `COc1cc(C2C(Cl)C(=O)N2NC(=O)c2ccc(N)cc2)cc(Br)c1O` (configuration not stated) was run?
The inhibition was “Active”.

With `COc1ccc(-c2cc([C@@H](O)[C@@H]3CCCCN3)c3ccccc3n2)cc1` (racemic) as the compound, how does the inhibition read?
The inhibition was “Active”.

Test system: MDA-MB-231
Experiment: Cytotoxicity against human MDA-MB-231 cells assessed as inhibition of cell viability at 24 uM after 24 hrs by trypan blue exclusion assay
Type: functional, cell-based
In short: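 MDA-MB-231 cells grown to 80% confluence, seeded at 1.5 × 10^5 cells/mL and incubated overnight. Medium then replaced with serum-free medium containing drug at 24 μM. After 1 h, FBS added to each well. Viable cell density counted by trypan blue exclusion after a further 24 h. Viability expressed as percent of DMSO-only control.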

With `COc1ccc(-c2cc(C(=O)C3CCCCN3)c3ccccc3n2)cc1` (configuration not stated) as the compound, how does the inhibition read?
The inhibition was “inactive”.

How did the inhibition turn out when `COc1ccc(-c2cc(C(=O)N3CCCCC3)c3ccccc3n2)cc1` was run?
Its inhibition is “inactive”.

With `COc1ccc(-c2cc(C(=O)NCCO)c3ccccc3n2)cc1` as the compound, how does the inhibition read?
The inhibition was “inactive”.

How did the inhibition turn out when `CCN(CC)C(=O)c1cc(-c2ccc(OC)cc2)nc2ccccc12` was run?
Its inhibition is “inactive”.

How did the inhibition turn out when `COc1ccc(-c2cc(C(=O)N(C)C)c3ccccc3n2)cc1` was run?
Its inhibition is “inactive”.

Which inhibition does the source give for `COc1ccc(-c2cc([C@@H](O)[C@@H]3CCCCN3)c3ccccc3n2)cc1` (racemic) here?
Its inhibition is “Active”.

For `COc1ccc(-c2cc(C(=O)N3CCOCC3)c3ccccc3n2)cc1`, which inhibition is on record?
Its inhibition is “inactive”.

How did the inhibition turn out when `COc1ccc(-c2cc([C@H](O)[C@@H]3CCCCN3)c3ccccc3n2)cc1` (racemic) was run?
Its inhibition is “Active”.

Molecular target: T1, Histone chaperone ASF1A
Experiment: Inhibition of His-tagged human Asf1a binding with H3/H4 assessed as fluorescence intensity after 30 mins by ALPHA assay

`O=C(N/N=C/c1cc(Br)ccc1O)c1ccncc1` was tested. Which pIC50 did it give?
The pIC50 was 6.22.

With `COc1cc(CCNC(=O)c2ccc(NC(=O)c3ccccc3)cc2)cc(Br)c1O` as the compound, how does the pIC50 read?
The pIC50 was under 4.00.

With `COc1cc(C/C=N/NC(=O)c2ccc(NC(=O)c3ccccc3)cc2)cc(Br)c1O` as the compound, how does the pIC50 read?
Its pIC50 is under 4.00.

How did the pIC50 turn out when `COc1cc(/C=N/NC(=O)C2CCNCC2)cc(Br)c1O` was run?
Its pIC50 is under 4.00.

How did the pIC50 turn out when `COc1cc(/C=N/NC(=O)c2ccncc2)cc(Br)c1O` was run?
Its pIC50 is under 4.00.

`COc1cc(/C=N/NC(=O)c2ccc(NC(C)=O)nc2)cc(Br)c1O` was tested. Which pIC50 did it give?
The pIC50 was under 4.00.

With `COc1cc(/C=N/NC(=O)c2ccc(NC(C)=O)cc2)cc(Br)c1O` as the compound, how does the pIC50 read?
The pIC50 was under 4.00.

`COc1cc(/C=N/NC(=O)c2ccc(NC(=O)c3ccccc3)c(COCCN(C)C)c2)cc(Br)c1O` was tested. Which pIC50 did it give?
The pIC50 was under 4.00.

`O=C(N/N=C/c1ccncc1)c1ccc(NC(=O)c2ccccc2)cc1` was tested. Which pIC50 did it give?
Its pIC50 is under 4.00.

How did the pIC50 turn out when `O=C(N/N=C/c1cccc(OCCN2CCOCC2)c1)c1ccc(NC(=O)c2ccccc2)cc1` was run?
The pIC50 was under 4.00.

How did the pIC50 turn out when `COc1cc(/C=N/NC(=O)c2ccc(NC(=O)c3ccccc3)cc2)ccn1` was run?
Its pIC50 is under 4.00.

With `COc1cc(/C=N/NC(=O)c2ccc(NC(=O)c3ccccc3)cc2)ccc1O` as the compound, how does the pIC50 read?
Its pIC50 is under 4.00.

`COc1cc(/C=N/NC(=O)C2CCOCC2)cc(Br)c1O` was tested. Which pIC50 did it give?
Its pIC50 is under 4.00.

How did the pIC50 turn out when `COc1cc(/C=N/NC(=O)Cc2ccc(NC(=O)c3ccccc3)cc2)cc(Br)c1O` was run?
Its pIC50 is under 4.00.

How did the pIC50 turn out when `COc1cc(CNNC(=O)c2ccc(NC(=O)c3ccccc3)cc2)cc(Br)c1O` was run?
The pIC50 was under 4.00.

`COc1cc(/C=N/N(C)C(=O)c2ccc(NC(=O)c3ccccc3)cc2)cc(Br)c1O` was tested. Which pIC50 did it give?
The pIC50 was under 4.92.

How did the pIC50 turn out when `COc1cc(/C=N/NC(=O)c2ccccc2)cc(Br)c1O` was run?
The pIC50 was under 4.00.
